Test results reported in ChEMBL document CHEMBL4011632, “Design, Synthesis, and Evaluation of Thiazolidine-2,4-dione Derivatives as a Novel Class of Glutaminase Inhibitors” (J Med Chem, 2017).
Calls of active or inactive are those of the source. No cut-off for these calls is given here.

What was measured:
[1] = test system: ASPC1; assay: Anticlonogenic activity against human Aspc-1 cells at 2 uM after 21 days by crystal violet staining based assay relative to control; format: functional; conditions: ASPC1, 504 h
Method in brief: (§1)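 Anchorage-dependent colony formation: AsPC-1 cells seeded at 1000 cells/well in six-well plates and treated with compound. Colony formation is expressed as percent of vehicle treatment. Mean ± SD from at least three independent experiments, each in duplicate.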

[2] = target: T1, Glutaminase liver isoform, mitochondrial (Homo sapiens, UniProt Q9UI32); assay: Inhibition of recombinant human His-tagged GAB (P56 to V602 residues) expressed in Escherichia coli C41(DE3)pLysS using glutamine as substrate preincubated for 10 mins followed by substrate addition measured after 60 mins by glutamate dehydrogenase coupled enzyme assay
T1 sequence (Q9UI32 whole entry): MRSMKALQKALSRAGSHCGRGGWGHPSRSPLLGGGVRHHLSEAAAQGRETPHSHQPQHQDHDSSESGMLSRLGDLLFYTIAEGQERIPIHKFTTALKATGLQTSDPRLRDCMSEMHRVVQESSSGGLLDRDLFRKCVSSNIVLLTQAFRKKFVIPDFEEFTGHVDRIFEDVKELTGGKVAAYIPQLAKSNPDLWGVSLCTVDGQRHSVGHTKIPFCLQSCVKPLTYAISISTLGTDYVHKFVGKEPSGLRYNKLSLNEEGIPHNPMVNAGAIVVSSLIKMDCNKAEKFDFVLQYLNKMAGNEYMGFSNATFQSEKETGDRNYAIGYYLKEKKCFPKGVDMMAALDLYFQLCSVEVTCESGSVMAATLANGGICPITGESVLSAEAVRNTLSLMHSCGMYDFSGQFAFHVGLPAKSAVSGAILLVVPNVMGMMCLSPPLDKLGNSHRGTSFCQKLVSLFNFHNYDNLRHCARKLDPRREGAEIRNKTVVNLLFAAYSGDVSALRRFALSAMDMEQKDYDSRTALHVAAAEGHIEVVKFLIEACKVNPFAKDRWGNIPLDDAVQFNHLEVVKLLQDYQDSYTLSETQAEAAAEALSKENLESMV

[3] = target: T2, Glutaminase kidney isoform, mitochondrial (Homo sapiens, UniProt O94925); assay: Inhibition of recombinant human His-tagged KGA (L123 to L669 residues) expressed in Escherichia coli BL21(DE3)pLysS using glutamine substrate preincubated for 10 mins followed by substrate addition measured after 60 mins by glutamate dehydrogenase coupled enzyme assay
T2 sequence (O94925 whole entry): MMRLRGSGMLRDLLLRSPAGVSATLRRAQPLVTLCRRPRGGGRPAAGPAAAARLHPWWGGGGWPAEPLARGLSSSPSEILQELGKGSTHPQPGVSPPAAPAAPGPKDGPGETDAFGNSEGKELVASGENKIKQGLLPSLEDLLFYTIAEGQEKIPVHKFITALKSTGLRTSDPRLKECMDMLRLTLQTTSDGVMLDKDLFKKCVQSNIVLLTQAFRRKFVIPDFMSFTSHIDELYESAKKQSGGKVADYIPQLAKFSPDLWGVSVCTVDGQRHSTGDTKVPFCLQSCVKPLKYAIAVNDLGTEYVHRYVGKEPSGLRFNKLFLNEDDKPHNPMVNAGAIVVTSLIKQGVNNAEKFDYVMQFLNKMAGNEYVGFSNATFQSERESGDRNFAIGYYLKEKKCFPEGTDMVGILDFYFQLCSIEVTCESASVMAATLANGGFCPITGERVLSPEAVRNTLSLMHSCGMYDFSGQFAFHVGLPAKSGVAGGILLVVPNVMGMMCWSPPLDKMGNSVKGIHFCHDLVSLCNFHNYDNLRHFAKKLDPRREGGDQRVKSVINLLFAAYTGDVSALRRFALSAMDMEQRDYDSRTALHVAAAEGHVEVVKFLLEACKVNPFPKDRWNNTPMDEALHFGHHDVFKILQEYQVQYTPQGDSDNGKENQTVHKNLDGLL

[4] = target: T2, Glutaminase kidney isoform, mitochondrial; assay: Inhibition of recombinant human MCF7 cells derived His-tagged GAC (L123 to S598 residues) expressed in Escherichia coli C41(DE3)pLysS using glutamine as substrate preincubated for 10 mins followed by substrate addition measured after 60 mins by glutamate dehydrogenase coupled enzyme assay
Method in brief: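 Human GAC cloned from MCF7 cDNA into pET28a(+) as a His-tagged construct. Expressed in E. coli C41(DE3)pLysS in Terrific Broth with kanamycin, induced with 1 mM IPTG for 6 h at 25 °C. Purified on Ni2+ resin with 500 mM imidazole elution and exchanged into 50 mM NaH2PO4, 50 mM Tris-HCl pH 8.0, 2 mM DTT, 50% glycerol. Activity measured by two-step glutaminase assay.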

[5] = species on record: Homo sapiens; assay: Selectivity index, ratio of IC50 for recombinant human His-tagged GAB (P56-V602 residues) expressed in Escherichia coli C41(DE3)pLysS to IC50 for recombinant human His-tagged KGA (L123 to L669 residues) expressed in Escherichia coli BL21(DE3)pLysS
[6] = test system: ASPC1; assay: Anticlonogenic activity against human Aspc-1 cells at 10 uM after 21 days by crystal violet staining based assay relative to control; format: functional; conditions: ASPC1, 504 h; method in brief: as §1
[7] = test system: ASPC1; assay: Growth inhibition of human Aspc-1 cells after 72 hrs by MTS assay; format: functional, cell-based; conditions: ASPC1, 72 h
Method in brief: (§2)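 Growth inhibition by MTS viability read-out. Cells seeded in 96-well plates at 4000/well (AsPC-1) or 8500/well (MDA-MB-231). Mean ± SD from at least three independent experiments, each in duplicate.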

[8] = test system: MDA-MB-231; assay: Growth inhibition of human MDA-MB-231 cells after 72 hrs by MTS assay; format: functional, cell-based; conditions: MDA-MB-231, 72 h; method in brief: as §2
[9] = species on record: Homo sapiens; assay: Selectivity ratio of IC50 for recombinant human His-tagged KGA K507A mutant expressed in Escherichia coli BL21(DE3)pLysS to IC50 for human His-tagged KGA (L123 to L669 residues) expressed in Escherichia coli BL21(DE3)pLysS
[10] = target: T3, Peroxisome proliferator-activated receptor alpha (Homo sapiens) (UniProt Q07869); assay: Transactivation of GAL4-DBD fused human PPARalpha LBD (193 to 469 residues) expressed in African green monkey CV1 cells after 18 to 24 hrs by luciferase reporter gene assay; format: cell-based
T3 sequence (whole entry): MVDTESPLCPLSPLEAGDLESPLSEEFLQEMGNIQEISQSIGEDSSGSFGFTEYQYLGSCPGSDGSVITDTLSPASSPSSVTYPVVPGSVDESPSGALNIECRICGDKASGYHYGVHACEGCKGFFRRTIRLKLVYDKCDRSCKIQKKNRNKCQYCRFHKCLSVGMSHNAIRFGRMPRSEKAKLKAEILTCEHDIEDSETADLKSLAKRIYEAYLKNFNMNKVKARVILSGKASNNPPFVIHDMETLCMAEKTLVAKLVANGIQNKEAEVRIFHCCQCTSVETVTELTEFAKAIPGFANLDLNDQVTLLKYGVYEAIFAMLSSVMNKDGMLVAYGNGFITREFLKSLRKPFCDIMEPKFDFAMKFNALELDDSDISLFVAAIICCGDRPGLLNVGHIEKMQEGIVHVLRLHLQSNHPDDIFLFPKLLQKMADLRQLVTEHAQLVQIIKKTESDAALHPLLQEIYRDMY

| IC50 [2] | IC50 [3] | IC50 [4] | Ratio IC50 [5] | IC50 [7] | IC50 [8] | Ratio IC50 [9] | Activity [10] | SMILES | inhibition at 2 µM [1] | inhibition at 10 µM [6] |
| --- | --- | --- | --- | --- | --- | --- | --- | --- | --- | --- |
| 1190 nM | 102 nM | 381 nM | 12 | 34500 nM | 42000 nM | 10.2 | – | Cc1cc(/C=C2\SC(=O)NC2=O)c(C)n1-c1ccc(-c2ccc(/C=C3\SC(=O)NC3=O)cc2)cc1 | 13% | 59% |
| 102 nM | 50 nM | 49 nM | 2 | 14800 nM | 28700 nM | – | inactive | O=C1NC(=O)/C(=C/c2ccc(-c3ccc(-n4c(-c5cccs5)cc(/C=C5\SC(=O)NC5=O)c4-c4cccs4)cc3)cc2)S1 | 64% | 87% |
| 4190 nM | 57 nM | 255 nM | 74 | > 50000 nM | > 50000 nM | 4.7 | inactive | Cc1cc(/C=C2\SC(=O)NC2=O)c(C)n1-c1ccc(-c2ccc(/C=C3\SC(=O)NC3=O)c(Cl)c2)cc1 | 18% | 51% |
